This is a sample that favours compounds with a hit; in the whole collection about 2% have one here.
STAT3 activator: IL-6 driven STAT3 reporter potentiators, primary screen, U3A cells, luciferase, luminescence, MLSCN library; activation (% of control), % at 5.6 µM; AID 871, 2007; 0.91% of 190,000 active; IL-6 STAT3-luciferase reporter; 100% = signal with IL-6 EC80 alone;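 active = activation above the screen-wide mean of compound activation plus 3 SD, cut at about 130% in these data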;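 also: 0% = background luminescence of wells with medium and substrate only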
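Material: human STAT1-deficient U3A cells with stable STAT3-luciferase reporter / Probe or stimulus: IL-6 stimulus at 33 ng/mL final / Schedule: 1 h compound pre-exposure, 6 h IL-6 stimulation, 37 °C / Technique: luminescence / Read-out basis: percent of IL-6-only median luminescence / Control set: IL-6-only high control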
STAT3 inh-1: IL-6 driven STAT3 reporter inhibitors, primary screen, U3A cells, luciferase, luminescence, MLSCN library. IL-6 STAT3-luciferase reporter; host cell line lacks STAT1. inhibition, % at 5.5 µM. 0.89% of 190,000 active;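 active = inhibition above the mean inhibition across all screened compounds plus 3 SD, cut at about 44% in these data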;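 also: 0% = DMSO only wells and 100% = 100 µM nifuroxazide control wells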
STAT1 inh: STAT1 signaling inhibitors, primary screen, cell-based, HTS, luciferase reporter; AID 920, 2007; NIH 3T3 STAT1-luciferase reporter, IFN-gamma, luminescence; inhibition, % at 5.5 µM; 0.35% of 200,000 active;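 active = inhibition above a set limit, the mean inhibition across all tested compounds plus 3 SD, cut at about 34% in these data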;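 also: 0% = IFN-gamma with DMSO and 100% = IFN-gamma with 300 µM nifuroxazide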
HSP90 inh: HSP90 inhibitors, primary screen, cell lysate, luminescence. Rabbit reticulocyte lysate, luciferase refolding luminescence, 3 h. AID 1789, 2009. 0.91% of 290,000 active. inhibition, % at 5.6 µM;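 active = inhibition above the screen-wide mean plus 3 SD, computed separately per campaign, cut at about 16% in these data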;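 also: 0% = DMSO wells and 100% = 60 µM geldanamycin wells; inhibitors lower the luminescence because luciferase stays unfolded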
STAT3 inh-2: STAT3 reporter inhibitors, retest of hits, confirmation, U3A cells, luciferase, luminescence; shares compounds with STAT3 inh-1; IL-6 STAT3 luciferase reporter; cell line lacks STAT1; inhibition, % at 5.7 µM; 45% of 1,200 active; AID 1265, 2008;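 active = inhibition above the hit cutoff computed for the primary STAT3 screen, cut at about 44% in these data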;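 also: 0% = IL-6 plus DMSO and 100% = IL-6 plus nifuroxazide control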
NFkB inh STAT3ct: NF-kB reporter inhibitors in human cells, confirmation, counter-screen for STAT3 inhibitor project, cell-based, HEK293T, luciferase, TNF-alpha stimulus; TNF-alpha induced; shares compounds with STAT3 inh-1; inhibition, % at 5.7 µM; 36% of 1,200 active; AID 1308, 2008;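 active = inhibition above the mean of solvent-only control wells plus 3 SD, cutoff set per campaign, cut at about 13% in these data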;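 also: 0% = TNF-alpha with DMSO and 100% = TNF-alpha with MG high control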
STAT1 inh 2: STAT1 reporter inhibitors, IFN-gamma induced, confirmation, counter-screen for STAT3 inhibitor project, cell-based, NIH 3T3, luciferase luminescence | inhibition, % at 5.7 µM | shares compounds with STAT3 inh-1 | 27% of 1,200 active | AID 1317, 2008 | NIH 3T3 STAT1-luciferase reporter;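 active = inhibition above the mean plus 3 SD of solvent-only control wells, limit set per screening run, cut at about 16% in these data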;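 also: 0% = DMSO with IFN-gamma and 100% = nifuroxazide control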
HSP90 inh confirm: HSP90 inhibitors, confirmation, cell lysate, luminescence; shares compounds with HSP90 inh; rabbit reticulocyte lysate, luciferase refolding luminescence, 3 h; inhibition, % at 5.9 µM; 64% of 2,300 active; in the data active = inhibition above about 18%;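 also: 0% = vehicle wells and 100% = reference inhibitor wells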
FLuc counter: firefly luciferase inhibitors, HSP90 counter-screen, confirmation, artefact control for HSP90 inhibitor project, biochemical, luminescence, triplicate | AID 1847, 2009 | shares compounds with HSP90 inh | 48% of 2,300 active | purified native firefly luciferase | inhibition, % at 5.9 µM;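 active = inhibition above the mean inhibition of all tested sample wells plus 3 SD, cut at about 10% in these data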;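 also: 0% = DMSO with luciferase and 100% = wells lacking luciferase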
Target sequence (P08659 whole entry, looked up): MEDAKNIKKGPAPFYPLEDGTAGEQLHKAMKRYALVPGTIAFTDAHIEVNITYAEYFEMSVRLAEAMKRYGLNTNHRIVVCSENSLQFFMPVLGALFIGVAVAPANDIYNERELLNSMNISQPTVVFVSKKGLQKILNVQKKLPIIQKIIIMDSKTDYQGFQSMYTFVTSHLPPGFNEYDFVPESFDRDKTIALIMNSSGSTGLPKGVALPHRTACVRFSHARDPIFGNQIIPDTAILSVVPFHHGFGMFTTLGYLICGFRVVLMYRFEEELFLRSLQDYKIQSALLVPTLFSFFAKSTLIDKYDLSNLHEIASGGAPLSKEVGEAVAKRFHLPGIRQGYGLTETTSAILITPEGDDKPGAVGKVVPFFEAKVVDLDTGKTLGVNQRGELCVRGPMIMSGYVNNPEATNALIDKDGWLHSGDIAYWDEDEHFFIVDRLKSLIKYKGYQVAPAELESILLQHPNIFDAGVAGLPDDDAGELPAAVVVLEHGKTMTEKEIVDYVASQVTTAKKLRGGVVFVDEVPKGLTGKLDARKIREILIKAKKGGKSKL
Numbers without * were called inactive; / = not tested or not shown.

SMILES	STAT3 activator	STAT3 inh-1	STAT1 inh	HSP90 inh	STAT3 inh-2	NFkB inh STAT3ct	STAT1 inh 2	HSP90 inh confirm	FLuc counter
c1ccc(-c2[nH]ncc2CN2CCN(Cc3ccc4c(c3)OCO4)CC2)cc1	/	/	/	0	/	/	/	/	/
Cn1cc(/C=C(\NC(=O)c2ccccc2)C(=O)NCCN2CCOCC2)c2ccccc21	/	/	/	-1	/	/	/	/	/
CC1(C)OC2CC3C4CC(F)C5=CC(=O)C=CC5(C)C4(F)C(O)CC3(C)C2(C(=O)CO)O1 (configuration not stated)	/	/	/	0	/	/	/	/	/
Cc1cc(C)c(C#N)c(SCc2nnc(-c3ccccc3)o2)n1	46	67*	12	67*	12	-3	-86	58*	33*
O=C(N/N=C/c1ccc2c(c1)OCO2)c1ccccn1	61	55*	0	28*	13	-9	-54	57*	36*
CN(C)c1ccc(NC(=O)c2cnsn2)cc1	59	50*	19	26*	16	-14	-36	48*	40*
c1ccc(-c2ccc(-c3ccccn3)nn2)nc1	61	51*	-13	28*	38	0	-44	54*	36*
Cc1ccc2nc(-c3cccc(N)c3)[nH]c2c1	47	66*	7	18*	27	-10	-90	45*	33*
CCOCCCNC(=O)c1ccc(N2CC3CC(C2)c2cccc(=O)n2C3)c(NC(=O)Nc2cccc(OC)c2)c1 (configuration not stated)	/	/	/	-6	/	/	/	/	/
O=C(Nc1ccccn1)c1onc2c1CCCC2	42	69*	-3	36*	53*	16*	-12	76*	68*
CCOC(=O)c1c(NC(=S)NNS(=O)(=O)c2ccc(Br)cc2)sc2c1CCCCC2	/	/	/	-3	/	/	/	/	/
CN(C)S(=O)(=O)c1ccc(C(=O)NCc2nnc(SCC(=O)c3ccccc3)o2)cc1	/	/	/	-2	/	/	/	/	/
COc1cccc(C(=O)Nc2ccc(NC(=O)C(C)(C)C)cn2)c1	55	58*	16	33*	8	-14	-67	48*	37*
O=C(NCc1cccnc1)C1CCN(S(=O)(=O)c2cc(Cl)ccc2Cl)CC1	/	/	/	-4	/	/	/	/	/
C=CCn1c(C)cc(C(=O)COC(=O)CNC(=O)c2ccccc2)c1C	62	46*	31	17*	-26	0	-68	6	29*
c1ccc(-c2cn3c4c(sc3n2)CCCC4)cc1	33	82*	27	33*	59*	50*	12	83*	80*
COc1ccc(C(=O)NC2CCCc3ccccc32)c(OC)c1OC (configuration not stated)	/	/	/	-4	/	/	/	/	/
COc1ccc(C(=O)Nn2c(SCC(=O)NC3CCCCC3)nc3ccccc3c2=O)cc1	61	51*	28	62*	9	-2	-54	71*	65*
CCCNC(=O)c1ccc(-c2nc3ccccc3s2)s1	39	75*	13	22*	45*	-12	-106	68*	60*
CCOc1ccc(NC(=NCc2ccc3c(c2)OCO3)SC2CC(=O)N(c3ccc(C(=O)O)cc3)C2=O)cc1 (configuration not stated)	96	4	6	0	/	/	/	/	/
Clc1ccc(-c2nnc(NC3=NCCCCC3)o2)cc1	32	80*	26	45*	48*	19*	-48	71*	68*
Cc1nc(-c2ccc(NC(=O)c3ccccc3)cc2)cs1	41	71*	29	21*	23	-23	-126	40*	28*
CCOCCCn1c(SCc2nc3ccccc3s2)nc2ccccc2c1=O	125	-28	-20	0	/	/	/	/	/
